From PubChem
Vif imaging: inhibitors of HIV Vif; HEK293T cells, Vif self-association by quenched fluorescence, imaging, 24 h; inhibition, % at 7.49 µM; actives 0.35% (n = 340,000); AID 602346; in the data active = inhibition above about 50%, passing the limit was not always enough; inconclusive = no clear call, values can overlap the other calls; inactive = below about 31%
Runt-SMMHC FRET: Runt domain-CBFb-SMMHC interaction inhibition; Q01196+Q13951; actives 0.74% (n = 220,000); Cerulean-Runt/Venus-CBFb-SMMHC FRET ratio 530/480, 1 h; inhibition, % at 20 µM;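 active = mean inhibition across duplicate retests at 20 µM reaching about 50%, limit read from the data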;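 also: inhibitors lower the FRET ratio by blocking Runt binding to CBFb-SMMHC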
Runt-CBFb FRET: Runt domain-CBFb interaction inhibition; actives 0.46% (n = 220,000); Cerulean-Runt/Venus-CBFb FRET ratio 530/480, 1 h; inhibition, % at 20 µM; AID 1496;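 active = inhibition over about 50% at 20 µM in the single-dose screen, limit read from the data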
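Schedule: protein complex preformed 1 h, compound exposure 1 h, room temperature, dark; test system: Cerulean-labeled Runt domain protein; amount: 100 nM per protein; buffer or medium: Tris 50 mM pH 7.5, KCl, K2SO4, 0.01% BSA; read-out: loss of energy transfer signal; detection: FRET fluorescence; controls: 5 µM unlabeled CBFb as full-inhibition high control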
RanGTP-Imp inh: inhibitors of RanGTP-importin-beta interaction, primary screen, biochemical, FRET, CFP-Ran, YFP-importin-beta, homogeneous | cell-free CFP-Ran/YFP-importin-beta FRET ratio | inhibition, % (no concentration beside the values) | actives 1.1% (n = 300,000) | AID 2216;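 active = more than half of the replicate wells show a fall in the fluorescence ratio signal beyond about 16%, limit read from the data, passing the limit was not always enough; inconclusive = exactly half of the replicate wells pass the set limit; inactive = fewer than half of replicates pass the limit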
Rce1 inh: yeast Ras-converting enzyme inhibition; actives 0.27% (n = 290,000); yeast membranes, quenched prenylated peptide cleavage fluorescence; Q03530; AID 2563; calls only;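 active = fall in fluorescence gain of 50% or more versus controls, with final raw signal at or below 3038400; inconclusive = same 50% fall but final raw signal above 3038400; inactive = fall in fluorescence gain under 50%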
Target sequence (Q03530 whole entry, looked up): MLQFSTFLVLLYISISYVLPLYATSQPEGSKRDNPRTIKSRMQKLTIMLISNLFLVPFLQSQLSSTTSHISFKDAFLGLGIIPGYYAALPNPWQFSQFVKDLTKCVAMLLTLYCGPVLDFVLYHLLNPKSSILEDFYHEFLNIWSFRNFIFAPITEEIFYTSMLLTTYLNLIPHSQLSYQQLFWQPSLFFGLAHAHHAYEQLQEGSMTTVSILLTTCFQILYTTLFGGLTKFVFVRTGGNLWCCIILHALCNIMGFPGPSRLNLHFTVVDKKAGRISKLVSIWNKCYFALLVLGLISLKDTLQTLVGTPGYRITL
Of the large screens only hits and unclear results are named; the others gave an inactive call. This is a sample that favours compounds with a hit; in the whole collection about 1.7% have one here.

COc1cc(NS(=O)(=O)c2ccc(N/C=C\C(=O)c3ccc(OC)c(OC)c3)cc2)nc(OC)n1	Runt-SMMHC FRET 82.6
O=C(CCn1c(=O)c2ccccc2n(Cc2cc(=O)n3ccccc3n2)c1=O)NCc1ccco1	none
COc1cc(C=NCC2OCCc3ccccc32)cc(OC)c1 (stereo unspecified)	none
COc1ccccc1-c1coc2c(CN3CCN(C)CC3)c(O)ccc2c1=O	Rce1 inh active (no result: Vif imaging)
CCOC(=O)COn1c(=O)c(-c2ccc(OC)cc2)[n+]([O-])c2ccccc21	none (no result: Runt-SMMHC FRET, Runt-CBFb FRET)
CCN(CC)c1ccc(-c2c(C#N)c(N)nc(OC)c2C#N)cc1	Runt-SMMHC FRET 99.0
Cc1onc(-c2ccccc2Cl)c1C(=O)Nc1sc2c(c1C#N)CCC2	RanGTP-Imp inh 45.4
Cc1cc(N)c(NC2=CC(=O)CC(C)(C)C2)cc1C	RanGTP-Imp inh 22.3
Cn1c(=N)c(S(=O)(=O)c2ccccc2)cc2c(=O)n3ccccc3nc21	Runt-SMMHC FRET 61.6 (no result: RanGTP-Imp inh, Rce1 inh)
Cc1c(Cl)c([N+](=O)[O-])nn1CC(=O)N1CCCc2ccccc21	Rce1 inh active
Cc1cc(C)n(CCN(C)C(=O)c2cc(COc3c(F)cccc3F)on2)n1	none (no result: Vif imaging)
Cc1ccc(-c2c(C#N)c(N)n3c(nc4ccccc43)c2C#N)cc1	Runt-SMMHC FRET 118, Runt-CBFb FRET 58 (no result: Vif imaging)
Cc1oc2c(CN3CCOCC3)c(O)ccc2c(=O)c1-c1ccccc1	Rce1 inh active
O=c1[nH]c2ccccc2nc1-c1cccs1	Runt-SMMHC FRET 169, Runt-CBFb FRET 91
COc1ccccc1Oc1c(C)oc2c(CN3CCN(CCO)CC3)c(O)ccc2c1=O	Rce1 inh active
COc1ccc2c(C#N)c3ccccn3c2c1	Runt-SMMHC FRET 91.9
CCOC(=O)COn1c(=O)c(-c2ccccc2)[n+]([O-])c2ccccc21	Vif imaging 76 (no result: Runt-SMMHC FRET, Runt-CBFb FRET)
O=C(Nc1nnc2n1CCS2)c1ccc(Br)o1	none (no result: Runt-SMMHC FRET, Runt-CBFb FRET)
Cc1c([N+](=O)[O-])cc(N2C(=O)C=CC2=O)cc1[N+](=O)[O-]	none (no result: Runt-SMMHC FRET, Runt-CBFb FRET, RanGTP-Imp inh, Rce1 inh)
CN(C(=O)c1ccc(NC(=O)C2CC=CCC2C(=O)O)cc1)c1ccccc1 (stereo unspecified)	RanGTP-Imp inh 25 (no result: Rce1 inh)
Cc1ccccc1-n1c2nc(=O)n(C)c(=O)c-2cc2ccccc21	Runt-SMMHC FRET 81.0, RanGTP-Imp inh 136.5
O=C1C=CC(=O)N1c1ccccc1N1C(=O)C=CC1=O	Vif imaging 157.1 (no result: Runt-SMMHC FRET, Runt-CBFb FRET, RanGTP-Imp inh, Rce1 inh)
CCSC1=N/C(=C\c2ccc3c(c2)OCO3)C(=O)S1	none
Cc1c(C#N)c2ccccc2n1C	none
CCn1c(C(=O)O)c(CC(=O)N(C)c2ccc(OC)cc2OC)c2ccccc21	none (no result: Runt-SMMHC FRET, Runt-CBFb FRET)
N#Cc1c(-c2cccc(Br)c2)cc(-c2ccco2)[nH]c1=O	Runt-SMMHC FRET 90.5, RanGTP-Imp inh 71.5
O=C1C=CC(=O)N1c1ccccn1	none (no result: Runt-SMMHC FRET, Runt-CBFb FRET, RanGTP-Imp inh, Rce1 inh)
Cc1ccccc1NC(=S)N1CCN(Cc2ccc3c(c2)OCO3)CC1	none
COc1cc(C(F)(F)F)ccc1C(=O)NCCc1ccco1	none (no result: Runt-SMMHC FRET, Runt-CBFb FRET)
CCCCn1c(=O)nc2n(-c3ccccc3C)c3ccccc3cc-2c1=O	Runt-SMMHC FRET 82.3, RanGTP-Imp inh 130.0
O=C(NC(Cc1ccccc1)C(=O)Oc1ccc2c(C(F)(F)F)cc(=O)oc2c1)OCc1ccccc1 (stereo unspecified)	Runt-SMMHC FRET 81.1, RanGTP-Imp inh 36.9
CCCCNC(=O)CSc1nnc(Cc2ccc(Cl)c(Cl)c2)c(=O)[nH]1	RanGTP-Imp inh inconclusive (no result: Runt-SMMHC FRET, Runt-CBFb FRET)
CCCCN(CCCC)C1=Nc2ccccc2N/C1=C(/C#N)C(=O)OCC	none
O=C(Nc1cccc(Cl)c1)c1nc[nH]c1C(=O)N1CCN(c2ccccc2)CC1	none (no result: Runt-SMMHC FRET, Runt-CBFb FRET, RanGTP-Imp inh, Rce1 inh)
Cc1ccc2c(c1)c1c3n2CCN(C(=O)CN2CCN(C)CC2)C3CCC1 (stereo unspecified)	RanGTP-Imp inh inconclusive (no result: Vif imaging)
COCCNC(=O)/C(C#N)=C/c1cc(Br)c(O)c(OC)c1	none
O=C(O)c1ccccc1C(=O)NC1CCCc2ccccc21 (stereo unspecified)	none (no result: Vif imaging, Runt-SMMHC FRET, Runt-CBFb FRET)
O=S(=O)(Nc1ccc(S(=O)(=O)Nc2nccs2)cc1)c1ccc2c(c1)OCCO2	RanGTP-Imp inh inconclusive
N#CC(c1nc2ccccc2nc1N1CCCC1)S(=O)(=O)c1ccccc1 (stereo unspecified)	none (no result: Vif imaging)
CCCCCCOC(=O)C(C#N)c1nc2ccccc2nc1N1CCCCC1 (stereo unspecified)	RanGTP-Imp inh 30.6
O=C(Cn1c2[n+](c3ccc(C(F)(F)F)cc31)CCCCC2)c1ccc2c(c1)OCCO2	none (no result: RanGTP-Imp inh)
O=C(NC1CCCc2ccccc21)c1ccccc1Br (stereo unspecified)	Vif imaging 59.9
